Source: ChEMBL document CHEMBL1157864, “Synthesis of some novel 2-substituted-5-[isopropylthiazole] clubbed 1,2,4-triazole and 1,3,4-oxadiazoles as potential antimicrobial and antitubercular agents” (Eur J Med Chem, 2010)
In brackets after ≈: the same amount, converted by molar mass.

Tests used:
Format in all cases: functional
Staphylococcus aureus = experiment: Antimicrobial activity against Staphylococcus aureus ATCC 11632 after 24 hrs by broth microdilution assay; settings: ATCC 11632, 24 h
How it was run: (§1)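 Broth dilution MIC. Stock is 10 mg compound in 1 mL DMSO, serially diluted in Mueller–Hinton broth for bacteria or Sabouraud liquid medium for yeasts and mould. Tubes are inoculated at 10⁵ cfu/mL and incubated at 37 °C for 24 h. Controls are medium alone and medium with DMSO at matching dilutions. MIC is the lowest concentration giving complete growth inhibition.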

Enterococcus faecalis = experiment: Antimicrobial activity against Streptococcus faecalis ATCC 14506 after 24 hrs by broth microdilution assay; settings: ATCC 14506, 24 h; how it was run: as §1
Bacillus subtilis = experiment: Antimicrobial activity against Bacillus subtilis ATCC 60511 after 24 hrs by broth microdilution assay; settings: ATCC 60511, 24 h; how it was run: as §1
Klebsiella pneumoniae = experiment: Antimicrobial activity against Klebsiella pneumoniae ATCC 10031 after 24 hrs by broth microdilution assay; settings: ATCC 10031, 24 h; how it was run: as §1
Escherichia coli = experiment: Antimicrobial activity against Escherichia coli ATCC 10536 after 24 hrs by broth microdilution assay; settings: ATCC 10536, 24 h; how it was run: as §1
Pseudomonas aeruginosa = experiment: Antimicrobial activity against Pseudomonas aeruginosa ATCC 10145 after 24 hrs by broth microdilution assay; settings: ATCC 10145, 24 h; how it was run: as §1
Saccharomyces cerevisiae = experiment: Antimicrobial activity against Saccharomyces cerevisiae ATCC 9763 after 24 hrs by broth microdilution assay; settings: ATCC 9763, 24 h; how it was run: as §1
Candida tropicalis = experiment: Antimicrobial activity against Candida tropicalis ATCC 1369 after 24 hrs by broth microdilution assay; settings: ATCC 1369, 24 h; how it was run: as §1
Aspergillus niger = experiment: Antimicrobial activity against Aspergillus niger ATCC 6275 after 24 hrs by broth microdilution assay; settings: ATCC 6275, 24 h; how it was run: as §1
[1] = system: Mycobacterium tuberculosis; experiment: Antimycobacterial activity against Mycobacterium tuberculosis H37Rv after 21 days by broth dilution assay; settings: 504 h
How it was run: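 Middlebrook 7H9 broth with 10% albumin-dextrose-catalase and 0.2% glycerol; frozen culture thawed, diluted to 10⁵ cfu/mL and used as inoculum. Compounds taken up in DMSO and diluted twice in broth, 1.3% DMSO final. Incubated at 37 °C. Growth judged by eye against drug-free and inoculum-free controls and isoniazid. MIC is the lowest concentration inhibiting ≥99% of the starting population.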

SMILES	MIC (Staphylococcus aureus) [µg/mL]	MIC (Enterococcus faecalis) [µg/mL]	MIC (Bacillus subtilis) [µg/mL]	MIC (Klebsiella pneumoniae) [µg/mL]	MIC (Escherichia coli) [µg/mL]	MIC (Pseudomonas aeruginosa) [µg/mL]	MIC (Saccharomyces cerevisiae) [µg/mL]	MIC (Candida tropicalis) [µg/mL]	MIC (Aspergillus niger) [µg/mL]	MIC [1] [µg/mL]
CC(C)c1csc(-c2nnc(S)n2/N=C/c2ccc(Br)cc2)n1	62.5 (≈ 153 µM)	125 (≈ 306 µM)	125 (≈ 306 µM)	125 (≈ 306 µM)	62.5 (≈ 153 µM)	62.5 (≈ 153 µM)	125 (≈ 306 µM)	62.5 (≈ 153 µM)	62.5 (≈ 153 µM)	125 (≈ 306 µM)
COc1cc(/C=N/n2c(S)nnc2-c2nc(C(C)C)cs2)cc(OC)c1OC	125 (≈ 298 µM)	62.5 (≈ 149 µM)	125 (≈ 298 µM)	62.5 (≈ 149 µM)	62.5 (≈ 149 µM)	125 (≈ 298 µM)	62.5 (≈ 149 µM)	125 (≈ 298 µM)	62.5 (≈ 149 µM)	125 (≈ 298 µM)
COc1ccc(-c2nnc(-c3nc(C(C)C)cs3)o2)cc1	31.2 (≈ 104 µM)	31.2 (≈ 104 µM)	31.2 (≈ 104 µM)	31.2 (≈ 104 µM)	16 (≈ 53.1 µM)	16 (≈ 53.1 µM)	31.2 (≈ 104 µM)	31.2 (≈ 104 µM)	31.2 (≈ 104 µM)	16 (≈ 53.1 µM)
CC(C)c1csc(-c2nnc(S)n2/N=C/c2ccc(N(C)C)cc2)n1	16 (≈ 43 µM)	125 (≈ 336 µM)	31.2 (≈ 83.9 µM)	16 (≈ 43 µM)	16 (≈ 43 µM)	16 (≈ 43 µM)	31.2 (≈ 83.9 µM)	125 (≈ 336 µM)	16 (≈ 43 µM)	125 (≈ 336 µM)
CC(C)c1csc(-c2nnc3sc(-c4ccc([N+](=O)[O-])cc4)nn23)n1	125 (≈ 336 µM)	125 (≈ 336 µM)	16 (≈ 43 µM)	16 (≈ 43 µM)	125 (≈ 336 µM)	31.2 (≈ 83.9 µM)	8 (≈ 21.5 µM)	8 (≈ 21.5 µM)	16 (≈ 43 µM)	31.2 (≈ 83.9 µM)
Cc1ccc(-c2nn3c(-c4nc(C(C)C)cs4)nnc3s2)cc1	125 (≈ 366 µM)	125 (≈ 366 µM)	62.5 (≈ 183 µM)	250 (≈ 732 µM)	125 (≈ 366 µM)	62.5 (≈ 183 µM)	250 (≈ 732 µM)	125 (≈ 366 µM)	125 (≈ 366 µM)	31.2 (≈ 91.5 µM)
CC(C)c1csc(-c2nnc3sc(-c4ccc(O)cc4)nn23)n1	250 (≈ 728 µM)	125 (≈ 364 µM)	125 (≈ 364 µM)	125 (≈ 364 µM)	125 (≈ 364 µM)	125 (≈ 364 µM)	250 (≈ 728 µM)	125 (≈ 364 µM)	125 (≈ 364 µM)	62.5 (≈ 182 µM)
COc1ccc(-c2nn3c(-c4nc(C(C)C)cs4)nnc3s2)cc1	31.2 (≈ 87.4 µM)	16 (≈ 44.8 µM)	125 (≈ 350 µM)	31.2 (≈ 87.4 µM)	125 (≈ 350 µM)	31.2 (≈ 87.4 µM)	16 (≈ 44.8 µM)	16 (≈ 44.8 µM)	31.2 (≈ 87.4 µM)	31.2 (≈ 87.4 µM)
CC(C)c1csc(-c2nnc(S)n2/N=C/c2ccccc2)n1	250 (≈ 759 µM)	31.2 (≈ 94.9 µM)	31.2 (≈ 94.9 µM)	31.2 (≈ 94.9 µM)	62.5 (≈ 190 µM)	31.2 (≈ 94.9 µM)	125 (≈ 379 µM)	62.5 (≈ 190 µM)	62.5 (≈ 190 µM)	62.5 (≈ 190 µM)
CC(C)c1csc(-c2nnc3sc(-c4ccccc4)nn23)n1	125 (≈ 382 µM)	16 (≈ 48.9 µM)	16 (≈ 48.9 µM)	125 (≈ 382 µM)	125 (≈ 382 µM)	31.2 (≈ 95.4 µM)	125 (≈ 382 µM)	125 (≈ 382 µM)	31.2 (≈ 95.4 µM)	62.5 (≈ 191 µM)
CC(C)c1csc(-c2nnc(S)n2/N=C/C=C/c2ccccc2)n1	8 (≈ 22.5 µM)	31.2 (≈ 87.9 µM)	8 (≈ 22.5 µM)	4 (≈ 11.3 µM)	4 (≈ 11.3 µM)	16 (≈ 45 µM)	31.2 (≈ 87.9 µM)	31.2 (≈ 87.9 µM)	125 (≈ 352 µM)	4 (≈ 11.3 µM)
CC(C)c1csc(-c2nnc(S)n2/N=C/c2ccc[nH]2)n1	31.2 (≈ 98.1 µM)	31.2 (≈ 98.1 µM)	62.5 (≈ 196 µM)	31.2 (≈ 98.1 µM)	62.5 (≈ 196 µM)	62.5 (≈ 196 µM)	31.2 (≈ 98.1 µM)	62.5 (≈ 196 µM)	16 (≈ 50.2 µM)	31.2 (≈ 98.1 µM)
COc1cc(/C=N/n2c(S)nnc2-c2nc(C(C)C)cs2)ccc1O	250 (≈ 666 µM)	125 (≈ 333 µM)	125 (≈ 333 µM)	125 (≈ 333 µM)	125 (≈ 333 µM)	125 (≈ 333 µM)	250 (≈ 666 µM)	125 (≈ 333 µM)	125 (≈ 333 µM)	62.5 (≈ 166 µM)
CC(C)c1csc(-c2nnc3sc(-c4ccc(Cl)cc4)nn23)n1	8 (≈ 22.1 µM)	16 (≈ 44.2 µM)	8 (≈ 22.1 µM)	16 (≈ 44.2 µM)	16 (≈ 44.2 µM)	8 (≈ 22.1 µM)	31.2 (≈ 86.4 µM)	31.2 (≈ 86.4 µM)	125 (≈ 345 µM)	8 (≈ 22.1 µM)
COc1ccc(/C=N/n2c(S)nnc2-c2nc(C(C)C)cs2)cc1	31.2 (≈ 86.9 µM)	31.2 (≈ 86.9 µM)	31.2 (≈ 86.9 µM)	16 (≈ 44.5 µM)	31.2 (≈ 86.9 µM)	31.2 (≈ 86.9 µM)	62.5 (≈ 174 µM)	62.5 (≈ 174 µM)	62.5 (≈ 174 µM)	31.2 (≈ 86.9 µM)
CC(C)c1csc(-c2nnc(S)n2/N=C/c2ccccc2O)n1	250 (≈ 724 µM)	250 (≈ 724 µM)	250 (≈ 724 µM)	250 (≈ 724 µM)	250 (≈ 724 µM)	250 (≈ 724 µM)	125 (≈ 362 µM)	125 (≈ 362 µM)	125 (≈ 362 µM)	62.5 (≈ 181 µM)
CC(C)c1csc(-c2nnc(S)n2-c2ccccc2)n1	16 (≈ 52.9 µM)	125 (≈ 413 µM)	16 (≈ 52.9 µM)	31.2 (≈ 103 µM)	16 (≈ 52.9 µM)	31.2 (≈ 103 µM)	8 (≈ 26.5 µM)	16 (≈ 52.9 µM)	16 (≈ 52.9 µM)	31.2 (≈ 103 µM)
CSc1nnc(-c2nc(C(C)C)cs2)n1-c1ccccc1	16 (≈ 50.6 µM)	16 (≈ 50.6 µM)	31.2 (≈ 98.8 µM)	31.2 (≈ 98.8 µM)	62.5 (≈ 198 µM)	16 (≈ 50.6 µM)	16 (≈ 50.6 µM)	16 (≈ 50.6 µM)	31.2 (≈ 98.8 µM)	62.5 (≈ 198 µM)
O=C(O)c1cn(C2CC2)c2cc(N3CCNCC3)c(F)cc2c1=O [CIPROFLOXACIN]	≤ 5	≤ 5	≤ 1	≤ 1	≤ 1	5 (≈ 15.1 µM)	–	–	–	–
OC(Cn1cncn1)(Cn1cncn1)c1ccc(F)cc1F [FLUCONAZOLE]	–	–	–	–	–	–	≤ 1	≤ 1	≤ 1	–
NNC(=O)c1ccncc1 [ISONIAZID]	–	–	–	–	–	–	–	–	–	0.25 (≈ 1.82 µM)
CCn1cc(C(=O)O)c(=O)c2cc(F)c(N3CCNCC3)cc21 [NORFLOXACIN]	5 (≈ 15.7 µM)	5 (≈ 15.7 µM)	≤ 1	≤ 1	≤ 1	5 (≈ 15.7 µM)	–	–	–	–
